Data: ChEMBL document CHEMBL2069262, “Stimulation of Glucose-Dependent Insulin Secretion by a Potent, Selective sst3 Antagonist” (ACS Med Chem Lett, 2012)
The source made the active and inactive calls. No cut-off for these calls is given here.

How the values were obtained:
[1] = target: T1, Somatostatin receptor type 3 (Homo sapiens, UniProt P32745); experiment: Displacement of [125I]SS-14 from human SST3 receptor expressed in CHO cells after 60 mins by scintillation counting; format: cell-based
[2] = target: T1, Somatostatin receptor type 3; format: functional, cell-based, CHO
[3] = Activation of glucose-stimulated insulin secretion in C57BL/6J mouse pancreatic islets at 10 nM after 1 hr by ELISA in presence of 16 mM glucose relative to DMSO; format: functional; details: Pancreatic islet
Outline: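 Pancreatic islets were isolated from normal C57BL/6J mice. Insulin secretion was measured at 2 and 16 mM glucose. Treatments were test agent at 10 μM, octreotide at 50 nM, the two combined, DMSO as negative control and GLP-1 at 10 nM as positive control. n = 4.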

[4] = target: Voltage-gated inwardly rectifying potassium channel KCNH2 (Homo sapiens, UniProt Q12809); experiment: Displacement of [35S]MK499 from human Erg expressed in HEK293 cells after 60 mins by scintillation counting; format: cell-based
Mus musculus = experiment: Dose normalized AUC in C57BL/6N mouse at 2 mg/kg, po; format: ADME, organism-based; set-up: dose 2 mg/kg, route oral; details: in vivo
[5] = target: Voltage-gated L-type calcium channel (Homo sapiens, UniProt Q13936+Q13698+Q01668+O60840); experiment: Binding affinity to L-type calcium channel
[6] = Volume of distribution at steady state in C57BL/6N mouse at 1 mg/kg, iv and 2 mg/kg, po; format: ADME, organism-based; details: in vivo, read-out: Vdss
[7] = Half life in C57BL/6N mouse at 1 mg/kg, iv and 2 mg/kg, po; format: ADME, organism-based; details: in vivo
[8] = Oral bioavailability in C57BL/6N mouse at 2 mg/kg; format: ADME, organism-based; details: in vivo
[9] = Clearance in C57BL/6N mouse at 1 mg/kg, iv and 2 mg/kg, po; format: ADME, organism-based; details: in vivo
[10] = Cmax in C57BL/6N mouse at 2 mg/kg, po; format: ADME, organism-based; set-up: dose 2 mg/kg, route oral; details: in vivo

T1 sequence (P32745 whole entry): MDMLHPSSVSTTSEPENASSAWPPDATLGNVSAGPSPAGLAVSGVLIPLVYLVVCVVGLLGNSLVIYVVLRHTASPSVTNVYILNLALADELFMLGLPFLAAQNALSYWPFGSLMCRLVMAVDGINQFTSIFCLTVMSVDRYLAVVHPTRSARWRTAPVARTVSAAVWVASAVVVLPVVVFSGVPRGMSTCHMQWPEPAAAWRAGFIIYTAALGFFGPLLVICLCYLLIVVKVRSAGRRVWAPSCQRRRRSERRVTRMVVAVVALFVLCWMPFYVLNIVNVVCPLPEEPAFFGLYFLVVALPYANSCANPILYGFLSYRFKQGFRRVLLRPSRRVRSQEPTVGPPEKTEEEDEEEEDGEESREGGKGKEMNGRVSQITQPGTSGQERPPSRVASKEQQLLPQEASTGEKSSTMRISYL
Chain of Voltage-gated inwardly rectifying potassium channel KCNH2 (Q12809 whole entry): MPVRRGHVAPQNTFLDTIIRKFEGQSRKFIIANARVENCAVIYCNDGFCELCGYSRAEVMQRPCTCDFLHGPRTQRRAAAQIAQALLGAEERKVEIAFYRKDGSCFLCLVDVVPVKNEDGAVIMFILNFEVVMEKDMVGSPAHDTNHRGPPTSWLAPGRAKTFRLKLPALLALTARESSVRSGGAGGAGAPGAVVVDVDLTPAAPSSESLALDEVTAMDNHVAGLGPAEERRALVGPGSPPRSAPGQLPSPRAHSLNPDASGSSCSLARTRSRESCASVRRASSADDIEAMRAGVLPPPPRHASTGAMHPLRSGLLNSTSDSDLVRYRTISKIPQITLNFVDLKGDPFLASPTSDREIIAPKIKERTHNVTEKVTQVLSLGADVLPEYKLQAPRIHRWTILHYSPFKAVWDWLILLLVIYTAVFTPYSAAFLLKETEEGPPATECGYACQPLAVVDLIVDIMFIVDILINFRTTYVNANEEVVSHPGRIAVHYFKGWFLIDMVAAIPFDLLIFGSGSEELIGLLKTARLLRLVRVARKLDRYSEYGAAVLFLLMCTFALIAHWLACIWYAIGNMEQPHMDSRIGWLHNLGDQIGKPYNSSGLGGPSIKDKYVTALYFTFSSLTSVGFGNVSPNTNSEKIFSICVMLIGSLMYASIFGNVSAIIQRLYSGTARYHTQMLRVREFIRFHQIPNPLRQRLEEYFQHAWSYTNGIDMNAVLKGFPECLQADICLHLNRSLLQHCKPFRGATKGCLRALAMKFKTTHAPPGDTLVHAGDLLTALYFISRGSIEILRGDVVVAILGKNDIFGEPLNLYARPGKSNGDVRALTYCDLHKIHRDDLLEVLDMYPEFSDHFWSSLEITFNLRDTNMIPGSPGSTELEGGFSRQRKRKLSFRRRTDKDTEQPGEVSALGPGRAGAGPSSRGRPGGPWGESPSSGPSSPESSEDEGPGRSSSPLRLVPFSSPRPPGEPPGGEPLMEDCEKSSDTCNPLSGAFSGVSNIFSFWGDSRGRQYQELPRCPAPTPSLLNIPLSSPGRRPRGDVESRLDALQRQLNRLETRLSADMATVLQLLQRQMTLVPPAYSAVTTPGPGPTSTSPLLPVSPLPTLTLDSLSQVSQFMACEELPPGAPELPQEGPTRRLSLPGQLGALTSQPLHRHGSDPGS

Compound	IC50 [1]	IC50 [2]	IC50 [4]	other results
c1ccc(-c2c[nH]c([C@H]3Cc4c([nH]c5ccccc45)[C@H](C4CCOCC4)N3)n2)cc1	390 nM	1200 nM		
CC[C@H](C)[C@H](NC(=O)[C@H](Cc1ccccc1)NC(=O)[C@H](CCC(=O)O)NC(=O)[C@H](CCCCN)NC(=O)[C@H](C)NC(=O)[C@H](C)NC(=O)[C@H](CCC(N)=O)NC(=O)CNC(=O)[C@H](CCC(=O)O)NC(=O)[C@H](CC(C)C)NC(=O)[C@H](Cc1ccc(O)cc1)NC(=O)[C@H](CO)NC(=O)[C@H](CO)NC(=O)[C@@H](NC(=O)[C@H](CC(=O)O)NC(=O)[C@H](CO)NC(=O)[C@@H](NC(=O)[C@H](Cc1ccccc1)NC(=O)[C@@H](NC(=O)CNC(=O)[C@H](CCC(=O)O)NC(=O)[C@H](C)N[C@@H](Cc1cnc[nH]1)C(=O)O)[C@@H](C)O)[C@H](C)O)C(C)C)C(=O)N[C@@H](C)C(=O)N[C@@H](Cc1c[nH]c2ccccc12)C(=O)N[C@@H](CC(C)C)C(=O)N[C@H](C(=O)N[C@@H](CCCCN)C(=O)NCC(=O)N[C@@H](CCCNC(=N)N)C(N)=O)C(C)C				Activity [3]: Active
COC(=O)N1CCC(C2N[C@@H](c3nc(-c4ccccc4)c[nH]3)Cc3c2[nH]c2ccccc32)CC1 (some centres not stated)	4 nM	66 nM	700 nM	
c1ccc(-c2c[nH]c([C@H]3Cc4c([nH]c5ccccc45)C(C4CCCCC4)N3)n2)cc1 (some centres not stated)				AUC/dose (Mus musculus): 0.07 µM·h/mg; IC50 [5]: 308 nM; Vd [6]: 8.1 L/kg; half-life [7]: 8.4 min; bioavailability [8]: 15%; clearance [9]: 95 mL/min/kg; Cmax [10]: 60 nM
CNC(=O)N1CCC(C2N[C@@H](c3nc(-c4ccccc4)c[nH]3)Cc3c2[nH]c2ccccc32)CC1 (some centres not stated)	35 nM	180 nM	240 nM	
c1ccc(-c2c[nH]c([C@H]3Cc4c([nH]c5ccccc45)C(C4CCSCC4)N3)n2)cc1 (some centres not stated)	1.7 nM	10 nM	120 nM	
CS(=O)(=O)N1CCC(C2N[C@@H](c3nc(-c4ccccc4)c[nH]3)Cc3c2[nH]c2ccccc32)CC1 (some centres not stated)	44 nM			
c1ccc(-c2c[nH]c([C@H]3Cc4c([nH]c5ccccc45)C(C4CCNCC4)N3)n2)cc1 (some centres not stated)	63 nM	220 nM		
